Measurements published in ChEMBL document CHEMBL3085733, “Modulation of the fibrillogenesis inhibition properties of two transthyretin ligands by halogenation” (J Med Chem, 2013).

Columns and labels:
[1] = Inhibition of human recombinant TTR Y78F mutant-mediated fibrillogenesis after 30 mins by turbidimetric assay
In short: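 Recombinant TTR Y78F (4 mg/mL in 20 mM potassium phosphate, 100 mM KCl, 1 mM EDTA, pH 7.6) was preincubated 30 min at 37 °C with 0−40 μM compound (final). Acid fibrillogenesis was started with pH 4.2 acetate buffer, giving final 0.4 mg/mL TTR and 5% DMSO. A340 was read every 1 min for 1.5 h at 37 °C. IC50 came from fitting initial rates to v0 = A + B·exp(−C[I]).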

Homo sapiens = organism: Homo sapiens; assay: Inhibition of human recombinant TTR Y78F mutant-mediated fibrillogenesis at 40 uM after 30 mins by turbidimetric assay relative to control
In short: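 Y78F TTR turbidity assay: 30 min preincubation at 37 °C with 0−40 μM compound, then pH 4.2 acetate buffer (final 0.4 mg/mL TTR, 5% DMSO). A340 was monitored for 1.5 h at 37 °C. Initial rates were fitted to v0 = A + B·exp(−C[I]). RA% is the percentage reduction in fibril formation rate at high inhibitor concentration versus no inhibitor.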

[2] = Binding affinity to human recombinant TTR Y78F mutant after 5 mins by isothermal titration calorimetry
In short: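 Recombinant human TTR Y78F (E. coli-expressed), 20−30 μM in cell, in 100 mM potassium phosphate, KCl, 1 mM EDTA, 5% (v/v) DMSO, pH 7.6, filtered and degassed 5 min. Titrant was 500 μM ligand in the same buffer. One 0.5−1 μL injection, then 1.5−2 μL injections every 150 s, 25 °C. Dilution blanks subtracted; isotherms fitted to a two identical-site model to give Kd.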

Row | SMILES | IC50 [1] | inhibition (Homo sapiens) | Kd [2]
1 | Oc1c(Cl)cc(-c2cc(Cl)c(O)c(Cl)c2)cc1Cl | 2.1 µM | 100% | 
2 | O=C(O)c1cc(-c2ccc(F)cc2F)cc(I)c1O |  | 94% | 0.087 µM
3 | O=C(O)c1ccccc1Nc1cccc(C(F)(F)F)c1 [FLUFENAMIC ACID] | 6.2 µM | 89% | 0.109 µM
4 | CC/C(=C(/CC)c1ccc(O)cc1)c1ccc(O)cc1 [DIETHYLSTILBESTROL] | 16.6 µM | 67% | 
5 | O=C(O)c1ccccc1Nc1cc(I)cc(C(F)(F)F)c1 | 6.4 µM | 94% | 0.085 µM
6 | CC(C(=O)O)c1ccc(-c2ccccc2)c(F)c1 (stereo not given) [FLURBIPROFEN] | > 100 µM | 35% | 
7 | O=C(O)c1cc(-c2ccc(F)cc2F)ccc1O [DIFLUNISAL] | 18 µM | 85% | 1.16 µM
8 | O=C(O)c1ccc(-c2cc(F)cc(F)c2)cc1 | 10.8 µM | 89% | 
9 | O=C(O)c1ccccc1Nc1cc(F)cc(C(F)(F)F)c1 | 6.5 µM | 91% | 0.091 µM
10 | O=C(O)Cc1cc(I)c(Oc2cc(I)c(O)c(I)c2)c(I)c1 [TETRAC] | 4.8 µM | 93% | 
11 | O=C(O)c1cc(-c2ccc(F)cc2F)cc(F)c1O | 7.6 µM | 87% | 1.12 µM
12 | N[C@@H](Cc1cc(I)c(Oc2cc(I)c(O)c(I)c2)c(I)c1)C(=O)O [LEVOTHYROXINE] |  | 80% | 
13 | O=C(O)c1cc(-c2ccc(F)cc2F)cc(Cl)c1O | 7.5 µM | 89% | 0.375 µM
14 | O=C(O)c1ccccc1Nc1cc(Cl)cc(C(F)(F)F)c1 | 6 µM | 86% | 0.086 µM
15 | O=C(O)c1cc(-c2ccc(Cl)cc2Cl)ccc1O | 12.8 µM | 75% | 
16 | O=[N+]([O-])c1ccc(O)c([N+](=O)[O-])c1 [2,4-DINITROPHENOL] | 20 µM | 77% | 
17 | Oc1ccc(/C=C/c2cc(O)cc(O)c2)cc1 [RESVERATROL] | 4.5 µM | 89% | 
18 | O=C(O)c1ccccc1Nc1cc(Br)cc(C(F)(F)F)c1 | 5.9 µM | 91% | 0.064 µM
19 | CC1=C(/C=C/C(C)=C/C=C/C(C)=C/C(=O)O)C(C)(C)CCC1 [TRETINOIN] | 8.1 µM | 100% | 
20 | O=C(O)c1cc(-c2ccc(F)cc2F)cc(Br)c1O | 5.6 µM | 88% | 0.194 µM
21 | O=C(O)Cc1ccccc1Nc1c(Cl)cccc1Cl [DICLOFENAC] | 26 µM | 74% | 
